Assay results: ChEMBL document CHEMBL2390928
Activity calls are given as the source filed them. No cut-off for these calls is given here.

Assays:
[1] = organism: Bos taurus; assay: Displacement of [3H]-colchicine from bovine brain tubulin at 5 uM after 10 mins relative to control
Procedure, shortened: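 Electrophoretically homogeneous bovine brain tubulin, 1.0 µM, incubated 10 min at 37 °C with 5.0 µM [3H]colchicine and 5.0 µM inhibitor; colchicine binding inhibition expressed as percent ± SD.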

[2] = tested on: MDA-MB-435; assay: Cytotoxicity against human MDA-MB-435 cells assessed as growth inhibition after 48 hrs by SRB assay; assay type: functional, cell-based; conditions: MDA-MB-435, 48 h
[3] = tested on: HeLa; assay: Resistance ratio of IC50 for human HeLa cells expressing beta-3 tubulin to IC50 for human HeLa cells; assay type: functional
Procedure, shortened: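 HeLa WT βIII cells are HeLa cells transfected with the βIII-tubulin gene. IC50 in this line and in parental HeLa is taken from the sulforhodamine B assay (3–5 independent experiments). Rr is the βIII-line IC50 divided by the parental HeLa IC50.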

[4] = Inhibition of bovine brain tubulin assembly after 20 mins by spectrophotometric analysis; design: species or system Bos taurus
Procedure, shortened: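 Electrophoretically homogeneous bovine brain tubulin is used at 10 µM (1.0 mg/mL) with varying inhibitor concentrations. After 15 min preincubation at 30 °C, 0.4 mM GTP is added.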

[5] = tested on: HeLa; assay: Cytotoxicity against human HeLa cells assessed as growth inhibition after 48 hrs by SRB assay; assay type: functional, cell-based
[6] = tested on: SK-OV-3; assay: Resistance ratio of IC50 for human SKOV3 cells expressing MDR1 to IC50 for human SKOV3 cells; assay type: functional
Procedure, shortened: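 Relative resistance (Rr) is the IC50 in Pgp-expressing SK-OV-3 MDR-1-6/6 cells divided by the IC50 in parental SK-OV-3 cells.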

[7] = Induction of interphase microtubule depolymerization in rat A10 cells after 18 to 24 hrs by indirect immunofluorescence assay; assay type: cell-based
Procedure, shortened: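 Rat aortic smooth muscle A-10 cells are treated for 18 h, fixed in cold methanol, and stained for microtubules with a β-tubulin antibody by indirect immunofluorescence. […] It is computed per experiment over a wide concentration range, from at least 3 independent experiments, and reported as mean ± SD.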

[8] = Ratio of EC50 for induction of microtubule depolymerization in rat A10 cells to IC50 for human MDA-MB-435 cells
Procedure, shortened: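 This ratio divides the A-10 EC50 by the MDA-MB-435 melanoma IC50. […] The IC50 is from the sulforhodamine B proliferation assay, 3–5 independent experiments.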

[9] = tested on: SK-OV-3; assay: Cytotoxicity against human SKOV3 cells assessed as growth inhibition after 48 hrs by SRB assay; assay type: functional, cell-based; conditions: SK-OV-3, 48 h
[10] = tested on: RPMI-8226; assay: Growth inhibition of human RPMI8226 cells; assay type: functional
[11] = Growth inhibition of human EKVX cells; assay type: functional
[12] = tested on: SW-620; assay: Growth inhibition of human SW620 cells; assay type: functional
[13] = tested on: ACHN; assay: Growth inhibition of human ACHN cells; assay type: functional
[14] = tested on: NCI-H460; assay: Growth inhibition of human NCI-H460 cells; assay type: functional
[15] = tested on: NCI-H23; assay: Growth inhibition of human NCI-H23 cells; assay type: functional
[16] = tested on: HCT-15; assay: Growth inhibition of human HCT15 cells; assay type: functional
[17] = tested on: CCRF-CEM; assay: Growth inhibition of human CCRF-CEM cells; assay type: functional
[18] = tested on: OVCAR-8; assay: Growth inhibition of human OVCAR8 cells; assay type: functional
[19] = tested on: SNB-19; assay: Growth inhibition of human SNB19 cells; assay type: functional
[20] = tested on: UO-31; assay: Growth inhibition of human UO31 cells; assay type: functional
[21] = tested on: NCI-H522; assay: Growth inhibition of human NCI-H522 cells; assay type: functional
[22] = tested on: HT-29; assay: Growth inhibition of human HT-29 cells; assay type: functional
[23] = tested on: MDA-MB-435; assay: Cell cycle arrest in human MDA-MB-435 cells assessed as increase in accumulation at G2/M phase at 44.1 to 73.5 nM after 18 hrs by FACS flow cytometric analysis; assay type: functional, cell-based
Procedure, shortened: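 Cells harvested, stained with Krishan's reagent (propidium iodide), analysed by flow cytometry; propidium iodide intensity plotted against event count to give cell cycle distribution.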

[24] = tested on: OVCAR-5; assay: Growth inhibition of human OVCAR5 cells; assay type: functional
[25] = tested on: SK-MEL-5; assay: Growth inhibition of human SK-MEL-5 cells; assay type: functional
[26] = tested on: Hs-578T; assay: Growth inhibition of human Hs578T cells; assay type: functional
[27] = tested on: SN12C; assay: Growth inhibition of human SN12C cells; assay type: functional
[28] = tested on: DU-145; assay: Growth inhibition of human DU145 cells; assay type: functional
[29] = tested on: SF-539; assay: Growth inhibition of human SF539 cells; assay type: functional
[30] = tested on: KM12; assay: Growth inhibition of human KM12 cells; assay type: functional
[31] = tested on: SNB-75; assay: Growth inhibition of human SNB75 cells; assay type: functional
[32] = Growth inhibition of human NCI-ADR-RES cells; assay type: functional
[33] = tested on: MCF7; assay: Growth inhibition of human MCF7 cells; assay type: functional
[34] = tested on: 786-0; assay: Growth inhibition of human 786-0 cells; assay type: functional
[35] = tested on: MDA-MB-231; assay: Growth inhibition of human MDA-MB-231 cells; assay type: functional
[36] = tested on: UACC-62; assay: Growth inhibition of human UACC62 cells; assay type: functional
[37] = tested on: SF-295; assay: Growth inhibition of human SF295 cells; assay type: functional
[38] = tested on: RXF 393; assay: Growth inhibition of human RXF393 cells; assay type: functional
[39] = tested on: BT-549; assay: Growth inhibition of human BT549 cells; assay type: functional
[40] = tested on: MOLT-4; assay: Growth inhibition of human MOLT4 cells; assay type: functional
[41] = tested on: SK-OV-3; assay: Growth inhibition of human SKOV3 cells; assay type: functional
[42] = tested on: NCI-H226; assay: Growth inhibition of human NCI-H226 cells; assay type: functional
[43] = tested on: LOX IMVI; assay: Growth inhibition of human LOXIMVI cells; assay type: functional
[44] = tested on: HOP-92; assay: Growth inhibition of human HOP92 cells; assay type: functional
[45] = tested on: SF-268; assay: Growth inhibition of human SF268 cells; assay type: functional
[46] = tested on: TK-10; assay: Growth inhibition of human TK10 cells; assay type: functional
[47] = tested on: Malme-3M; assay: Growth inhibition of human MALME-3M cells; assay type: functional
[48] = tested on: A549; assay: Growth inhibition of human A549 cells; assay type: functional
[49] = tested on: SR; assay: Growth inhibition of human SR cells; assay type: functional
[50] = tested on: HOP-62; assay: Growth inhibition of human HOP62 cells; assay type: functional
[51] = tested on: PC-3; assay: Growth inhibition of human PC3 cells; assay type: functional
[52] = tested on: MDA-MB-435; assay: Growth inhibition of human MDA-MB-435 cells; assay type: functional
[53] = tested on: HCT-116; assay: Growth inhibition of human HCT116 cells; assay type: functional
[54] = tested on: U-251; assay: Growth inhibition of human U251 cells; assay type: functional
[55] = tested on: OVCAR-3; assay: Growth inhibition of human OVCAR3 cells; assay type: functional
[56] = tested on: SK-MEL-28; assay: Growth inhibition of human SK-MEL-28 cells; assay type: functional
[57] = tested on: COLO 205; assay: Growth inhibition of human COLO205 cells; assay type: functional
[58] = tested on: OVCAR-4; assay: Growth inhibition of human OVCAR4 cells; assay type: functional
[59] = Growth inhibition of human HCC2998 cells; assay type: functional; conditions: HCC 2998
[60] = tested on: SK-MEL-2; assay: Growth inhibition of human SK-MEL-2 cells; assay type: functional
[61] = tested on: MDA-MB-468; assay: Growth inhibition of human MDA-MB-468 cells; assay type: functional
[62] = tested on: A498; assay: Growth inhibition of human A498 cells; assay type: functional
[63] = tested on: HL-60(TB); assay: Growth inhibition of human HL-60(TB) cells; assay type: functional
[64] = tested on: NCI-H322M; assay: Growth inhibition of human NCI-H322M cells; assay type: functional
[65] = tested on: M14; assay: Growth inhibition of human M14 cells; assay type: functional
[66] = tested on: K562; assay: Growth inhibition of human K562 cells; assay type: functional

## CCN(c1ccc(OC)cc1)c1nc(N)nc2[nH]c3ccccc3c12
[1]
  inhibition: 76%
[2]
  IC50: 23.5 nM
[3]
  Ratio IC50: 1.4
[4]
  IC50: 1700 nM
[5]
  IC50: 32.8 nM
[6]
  Ratio IC50: 1.4
[7]
  EC50: 198 nM
[8]
  Ratio: 8.4
[9]
  IC50: 53 nM

## COc1ccc(/C=C\c2cc(OC)c(OC)c(OC)c2)cc1O [COMBRETASTATIN A4]
[5]
  IC50: 4.7 nM
[7]
  EC50: 13 nM
[9]
  IC50: 9.7 nM

## COc1ccc(N(C)c2nc(N)nc3[nH]c4ccccc4c23)cc1
[10]
  GI50: 41.1 nM
[11]
  GI50: 16.7 nM
[12]
  GI50: 19 nM
[13]
  GI50: 89.6 nM
[1]
  inhibition: 84%
[14]
  GI50: 30 nM
[15]
  GI50: 31.8 nM
[16]
  GI50: 26.1 nM
[17]
  GI50: 41.1 nM
[18]
  GI50: 42.3 nM
[19]
  GI50: 50.9 nM
[20]
  GI50: 53.7 nM
[2]
  IC50: 14.7 nM
[21]
  GI50: < 10 nM
[22]
  GI50: 31 nM
[23]
  Activity: Active
[24]
  GI50: 51.2 nM
[25]
  GI50: 32.3 nM
[26]
  GI50: 11.5 nM
[27]
  GI50: 80.1 nM
[28]
  GI50: 31.4 nM
[29]
  GI50: 24.2 nM
[30]
  GI50: 13.2 nM
[31]
  GI50: 12.7 nM
[32]
  GI50: 11.5 nM
[4]
  IC50: 1400 nM
[33]
  GI50: 16.4 nM
[34]
  GI50: 49 nM
[35]
  GI50: 64.6 nM
[36]
  GI50: 27 nM
[37]
  GI50: 26 nM
[38]
  GI50: 16.9 nM
[39]
  GI50: 94.5 nM
[40]
  GI50: 47.7 nM
[41]
  GI50: 29.9 nM
[42]
  GI50: 133 nM
[43]
  GI50: 68.4 nM
[44]
  GI50: 242 nM
[45]
  GI50: 37.7 nM
[46]
  GI50: 56.2 nM
[47]
  GI50: 304 nM
[48]
  GI50: 36.4 nM
[49]
  GI50: < 10 nM
[50]
  GI50: 40 nM
[5]
  IC50: 21.3 nM
[51]
  GI50: 44.3 nM
[52]
  GI50: < 10 nM
[53]
  GI50: 29.8 nM
[54]
  GI50: 37.3 nM
[55]
  GI50: 12.9 nM
[7]
  EC50: 105 nM
[56]
  GI50: < 10 nM
[57]
  GI50: 25.8 nM
[9]
  IC50: 27.6 nM
[58]
  GI50: 52.7 nM
[59]
  GI50: 23.6 nM
[60]
  GI50: 19.7 nM
[61]
  GI50: 26.9 nM
[62]
  GI50: 15.8 nM
[63]
  GI50: 32.2 nM
[64]
  GI50: 64.2 nM
[65]
  GI50: 16.6 nM
[66]
  GI50: < 10 nM

## CCOc1ccc(N(C)c2nc(N)nc3[nH]c4ccccc4c23)cc1
[1]
  inhibition: 82%
[2]
  IC50: 14.4 nM
[3]
  Ratio IC50: 0.8
[4]
  IC50: 1700 nM
[5]
  IC50: 23.1 nM
[6]
  Ratio IC50: 1.3
[7]
  EC50: 83 nM
[8]
  Ratio: 6.5
[9]
  IC50: 23 nM

## CC(=O)O[C@H]1C(=O)[C@@]2(C)[C@H]([C@H](OC(=O)c3ccccc3)[C@]3(O)C[C@H](OC(=O)[C@H](O)[C@@H](NC(=O)c4ccccc4)c4ccccc4)C(C)=C1C3(C)C)[C@]1(OC(C)=O)CO[C@@H]1C[C@@H]2O [PACLITAXEL]
[9]
  IC50: 4.4 nM

## COc1ccc(N(C)c2nc(C)nc3[nH]ccc23)cc1
[1]
  inhibition: 70%
[4]
  IC50: 2600 nM
